From ChEMBL document CHEMBL1140556, “Design, structure-activity relationship, and pharmacokinetic profile of pyrazole-based indoline factor Xa inhibitors” (Bioorg Med Chem Lett, 2007) come the findings set out here.

One series deals with Coagulation factor X (Homo sapiens, UniProt P00742). Put plainly: Inhibition of human factor 10a. Put shortly: (§1)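 Ki values were measured against the purified human enzymes.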
The next series has as its target Prothrombin (Homo sapiens, UniProt P00734). Put plainly: Inhibition of human thrombin.
Another series deals with Plasma. The series can be described thus: Anticoagulant potency in human plasma assessed as concentration required to double prothrombin time. Format: functional.
The target in the next series is Trypsin (Homo sapiens, UniProt P07477+P07478+P35030). Put plainly: Inhibition of human trypsin. Format: protein assay. Put shortly: as §1
Series [1] can be described thus: Apparent permeability across Caco-2 cells. The class given is ADME, cell-based. The conditions noted are these: human.
A short description of series [2]: Clearance in dog at 0.5 mg/kg, iv and 0.2 mg/kg, po. Format: ADME, organism-based, Canis lupus familiaris. The conditions noted are these: in vivo. Put shortly: (§2)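 Cassette (N-in-1) dosing, with compounds given together at 0.5 mg/kg iv and 0.2 mg/kg po; one animal per route (n = 1). Clearance, steady-state volume of distribution, oral half-life and oral bioavailability (F%) were derived from plasma levels.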

Series [3] can be described thus: (§3) Volume of distribution at steady state in dog at 0.5 mg/kg, iv and 0.2 mg/kg, po. The conditions noted are these: in vivo, read-out: Vdss. Format: ADME, organism-based, Canis lupus familiaris. Put shortly:
as §2

A short description of series [4]: Half life in dog at 0.2 mg/kg, po. The settings on record: in vivo. The arrangement: dose 0.2 mg/kg, route oral. Format: ADME, organism-based, Canis lupus familiaris. Put shortly: as §2
Series [5] can be described thus: Oral bioavailability in dog at 0.2 mg/kg. The class given is ADME, organism-based, Canis lupus familiaris. The conditions noted are these: in vivo. Put shortly:
as §2

The next series concerns Canis familiaris. Described as §3. Format: ADME, organism-based, Canis lupus familiaris. The conditions noted are these: in vivo. Put shortly:
as §2

Sequence of Coagulation factor X (P00742 41-179 limits assumed): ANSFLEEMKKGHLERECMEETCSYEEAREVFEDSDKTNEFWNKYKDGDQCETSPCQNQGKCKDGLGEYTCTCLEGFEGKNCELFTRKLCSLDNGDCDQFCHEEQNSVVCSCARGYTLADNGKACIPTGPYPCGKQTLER
Sequence of Coagulation factor X (P00742 235-488 limits assumed): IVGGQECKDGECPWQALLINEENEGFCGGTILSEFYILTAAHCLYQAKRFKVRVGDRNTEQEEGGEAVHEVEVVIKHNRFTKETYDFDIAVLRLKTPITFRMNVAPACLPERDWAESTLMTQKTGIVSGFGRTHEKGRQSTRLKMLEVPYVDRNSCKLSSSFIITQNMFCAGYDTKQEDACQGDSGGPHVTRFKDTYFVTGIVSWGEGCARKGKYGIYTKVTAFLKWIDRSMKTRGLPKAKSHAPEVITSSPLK

On to `CS(=O)(=O)c1ccccc1-c1ccc2c(c1)CCN2C(=O)c1cc(C(N)=O)nn1-c1ccc2onc(N)c2c1`, for which the Ki at Coagulation factor X was 0.82 nM; at Prothrombin, more than 20000 nM. The Activity with Plasma was 41 µM.

Regarding `CN(C)Cc1ccccc1-c1ccc2c(c1)CCN2C(=O)c1cc(C(F)(F)F)nn1-c1ccc2onc(N)c2c1`, the results for the inhibitory constant (Ki) at Coagulation factor X and on Prothrombin were 19 nM and 19200 nM, respectively.

Take `CN(C)Cc1ccccc1-c1ccc2c(c1)CCN2C(=O)c1cc(C(N)=O)nn1-c1ccc2onc(N)c2c1`: the Ki at Coagulation factor X is 1 nM; at Trypsin, more than 20000 nM. Besides, the Activity in the series with Plasma came to 3 µM. Also, the apparent permeability coefficient (Papp) in series [1] was 0.3 ×10⁻⁶ cm/s.

`CS(=O)(=O)c1ccccc1-c1ccc2c(c1)N(C(=O)c1cc(C(N)=O)nn1-c1ccc3onc(N)c3c1)CC2` came in with an inhibition constant (Ki) on Coagulation factor X of 1400 nM.

With `NC(=O)c1cc(C(=O)N2CCc3cc(N4CCCCC4=O)ccc32)n(-c2ccc3onc(N)c3c2)n1`, the Ki on Coagulation factor X is 2.4 nM. In the series on Plasma, the Activity was determined as 3.3 µM. Further, the Papp in series [1] amounted to 0.1 ×10⁻⁶ cm/s. The molecule further showed a clearance in series [2] of 3.67 mL/min/kg. Besides, in series [3], the Vd stood at 0.2 L/kg. The molecule further had a half-life in series [4] of 1.6 h. This molecule also registered a bioavailability in series [5] of 6%.

`NC(=O)c1cc(C(=O)N2CCc3cc(N4CCCCCC4=O)ccc32)n(-c2ccc3onc(N)c3c2)n1`: the affinity at Coagulation factor X, expressed as Ki, was 15 nM.

As to `CS(=O)(=O)c1ccccc1-c1ccc2c(c1)OCCN2C(=O)c1cc(C(F)(F)F)nn1-c1ccc2onc(N)c2c1`, the values for the inhibition constant Ki on Coagulation factor X and at Prothrombin were 71 nM and more than 21000 nM, respectively.

As for `CN(C)Cc1nccn1-c1ccc2c(c1)CCN2C(=O)c1cc(C(N)=O)nn1-c1ccc2onc(N)c2c1`, the affinity at Coagulation factor X, expressed as Ki, was 2.2 nM.

Consider `CC(=O)N(C)Cc1nccn1-c1ccc2c(c1)CCN2C(=O)c1cc(C(N)=O)nn1-c1ccc2onc(N)c2c1`, for which the Ki on Coagulation factor X stood at 4.8 nM.

On to `CS(=O)(=O)c1ccccc1-c1ccc2c(c1)CCN2C(=O)c1cc(C(F)(F)F)nn1-c1ccc2onc(N)c2c1`, for which the values for the inhibitory constant (Ki) at Coagulation factor X, at Prothrombin and at Trypsin were 1.5 nM, more than 21000 nM and more than 2500 nM, respectively. The Activity in the series with Plasma turned out to be 26 µM.

On Coagulation factor X, `NC(=O)c1cc(C(=O)N2CCc3ccc(N4CCCCCC4=O)cc32)n(-c2ccc3onc(N)c3c2)n1` displayed an inhibition constant Ki of 1100 nM.

As to `CS(=O)(=O)c1ccccc1-c1ccc2c(c1)CCCN2C(=O)c1cc(C(F)(F)F)nn1-c1ccc2onc(N)c2c1`, the Ki at Coagulation factor X is 2000 nM; on Prothrombin, more than 6300 nM; on Trypsin it was more than 4200 nM.

As to `CS(=O)(=O)c1ccccc1-c1ccc2c(c1)C(=O)CCN2C(=O)c1cc(C(F)(F)F)nn1-c1ccc2onc(N)c2c1`, the figures for the Ki on Coagulation factor X, at Prothrombin and at Trypsin were 500 nM, more than 21000 nM and more than 4200 nM, respectively.

`CN(C)CC(=O)N(C)c1ccc2c(c1)N(C(=O)c1cc(C(N)=O)nn1-c1ccc3onc(N)c3c1)CC2`: the affinity at Coagulation factor X corresponds to a Ki of 350 nM.

The molecule `CN(Cc1nccn1-c1ccc2c(c1)CCN2C(=O)c1cc(C(N)=O)nn1-c1ccc2onc(N)c2c1)S(C)(=O)=O` displayed an inhibitory constant (Ki) at Coagulation factor X of 6.9 nM.

As for `Nc1noc2ccc(-n3nc(C(F)(F)F)cc3C(=O)N3CCCCc4cc(-c5ccccc5S(N)(=O)=O)ccc43)cc12`, the figures for the inhibition constant Ki on Coagulation factor X, at Prothrombin and at Trypsin were 3400 nM, more than 6300 nM and more than 4200 nM, respectively.

Consider `Nc1noc2ccc(-n3nc(C(F)(F)F)cc3C(=O)N3CCc4cc(-c5ccccc5CN5CCCC5)ccc43)cc12`, for which the Ki at Coagulation factor X was 4.9 nM; at Prothrombin, 15000 nM; on Trypsin, more than 40000 nM. Also, the clearance in series [2] is 123 mL/min/kg. Moreover, the Vd in series [3] came out at 20 L/kg.

The molecule `NC(=O)c1cc(C(=O)N2CCc3cc(-c4ccccc4CN4CCCC4)ccc32)n(-c2ccc3onc(N)c3c2)n1` returned an inhibition constant (Ki) on Coagulation factor X of 0.63 nM. The Activity in the series with Plasma was 2.1 µM. Also, the apparent permeability (Papp) in series [1] turned out to be 0.7 ×10⁻⁶ cm/s. The molecule further showed a clearance in [2] of 59.5 mL/min/kg. The Vd in series [3] turned out to be 6.2 L/kg.

On Coagulation factor X, `NC(=O)c1cc(C(=O)N2CCc3cc(-n4ccccc4=O)ccc32)n(-c2ccc3onc(N)c3c2)n1` yielded a Ki of 0.2 nM. The Activity in the series on Plasma came out at 1.9 µM. In addition, the Papp in [1] worked out at 0.1 ×10⁻⁶ cm/s.

Consider `CN(C)CC(=O)N(C)c1ccc2c(c1)CCN2C(=O)c1cc(C(N)=O)nn1-c1ccc2onc(N)c2c1`, for which the inhibition constant Ki on Coagulation factor X amounted to 6.8 nM.

With `Nc1noc2ccc(-n3nc(C(F)(F)F)cc3C(=O)N3CCc4cc(-c5ccccc5S(N)(=O)=O)ccc43)cc12`, the Ki at Coagulation factor X was 2.7 nM; at Prothrombin it was more than 21000 nM; on Trypsin it was more than 2500 nM. Further, the Activity with Plasma was 28 µM. In series [2], this molecule had a clearance of 10.5 mL/min/kg. The Vd in [3] is 2 L/kg. In series [4], this molecule gave a half-life of 4 h. In series [5], this molecule came in with a bioavailability of 66%.

Turning to `CS(=O)(=O)c1ccccc1-c1ccc(NC(=O)c2cc(C(F)(F)F)nn2-c2ccc3onc(N)c3c2)c(F)c1`, the Ki on Trypsin is more than 5200 nM.

With `CS(=O)(=O)c1ccccc1-c1ccc2c(c1)C(O)CCN2C(=O)c1cc(C(F)(F)F)nn1-c1ccc2onc(N)c2c1` (racemic), the Ki at Coagulation factor X was 1400 nM; at Prothrombin, more than 6300 nM; on Trypsin, more than 4200 nM.

In series [2], `CN(C)Cc1nccn1-c1ccc(NC(=O)c2cc(C(F)(F)F)nn2-c2ccc3onc(N)c3c2)c(F)c1` [RAZAXABAN] showed a clearance of 18.3 mL/min/kg. Besides, the Vdss with Canis familiaris turned out to be 3.4 L/kg.
